How the values were obtained:
A549 = assay: Cytotoxicity against human A549 cells assessed as inhibition of cell proliferation after 24 hrs by MTT assay; type: functional, cell-based; conditions: A549, 24 h
Summary of the method: (§1)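 MTT reduction by viable cells; formazan dissolved in DMSO, absorbance read at 570 nm. […] Values expressed as IC50 (µM).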

HepG2 = assay: Cytotoxicity against human HepG2 cells assessed as inhibition of cell proliferation after 24 hrs by MTT assay; type: functional, cell-based; conditions: HepG2, 24 h; summary of the method: as §1
MCF7 [1] = assay: Cytotoxicity against human MCF7 cells assessed as inhibition of cell proliferation after 24 hrs by MTT assay; type: functional, cell-based; conditions: MCF7, 24 h
[2] = Cytotoxicity against human SKOV3 cells assessed as inhibition of cell proliferation after 24 hrs by MTT assay; type: functional, cell-based; conditions: SK-OV-3, 24 h; summary of the method: as §1
MRC5 = assay: Cytotoxicity against human MRC5 cells assessed as cell viability after 24 hrs by MTT assay; type: cell-based; conditions: MRC5, 24 h; summary of the method: as §1
MCF7 [3] = assay: Induction of apoptosis in human MCF7 cells assessed as increase in caspase 3 activation at 8 to 12 uM using AFC-conjugated […] as substrate after 24 to 48 hrs by fluorescence analysis relative to control; type: functional
MCF7 [4] = assay: Induction of apoptosis in human MCF7 cells assessed as increase in caspase 9 activation at 8 to 12 uM using AFC-conjugated […] as substrate after 24 to 48 hrs by fluorescence analysis relative to control; type: functional

Work on `CCOC(=O)c1c(C)[nH]c(=O)c(C#N)c1-c1ccc(OC)cc1` yielded an IC50 (A549) of 25.1 µM, an IC50 (HepG2) of 51.5 µM and an IC50 (MCF7 [1]) of 36.1 µM. The IC50 [2] was over 100 µM and the IC50 (MRC5) was 192 µM.

Work on `CCOC(=O)c1c(C)[nH]c(=O)c(C#N)c1-c1ccc(Br)cc1` yielded an IC50 (A549) of over 100 µM, an IC50 (HepG2) of 65.5 µM and an IC50 (MCF7 [1]) of 31.8 µM. For the same molecule, the IC50 [2] was over 100 µM and the IC50 (MRC5) was 310 µM.

`COc1cccc2c1C(=O)c1c(O)c3c(c(O)c1C2=O)C[C@@](O)(C(=O)CO)C[C@@H]3O[C@H]1C[C@H](N)[C@H](O)[C@H](C)O1` [DOXORUBICIN] showed an IC50 (A549) of 0.23 µM, an IC50 (HepG2) of 3.39 µM and an IC50 [2] of 25 µM. For the same molecule, the IC50 (MRC5) was 89.7 µM.

`CCOC(=O)c1c(C)[nH]c(=O)c(C#N)c1-c1ccco1` gave an IC50 (A549) of over 100 µM, an IC50 (HepG2) of 57.4 µM and an IC50 (MCF7 [1]) of 17.5 µM. For the same molecule, the IC50 [2] was 76 µM and the IC50 (MRC5) was 407 µM.

For `CCOC(=O)c1c(C)[nH]c(=O)c(C#N)c1-c1ccccc1`, the IC50 (A549) was over 100 µM, the IC50 (HepG2) was 38.5 µM and the IC50 (MCF7 [1]) was 22 µM. For the same molecule, the IC50 [2] was over 100 µM and the IC50 (MRC5) was 220 µM.

In the case of `CCOC(=O)c1c(C)[nH]c(=O)c(C#N)c1-c1cccs1`, the IC50 (A549) is reported as 20.1 µM, the IC50 (HepG2) is reported as 74 µM and the IC50 (MCF7 [1]) is reported as 33.4 µM. The IC50 [2] was 97.3 µM and the IC50 (MRC5) was 205 µM.

`CCOC(=O)c1c(C)[nH]c(=O)c(C#N)c1-c1ccc(F)cc1` showed an IC50 (A549) of 15.4 µM, an IC50 (HepG2) of 18.6 µM and an IC50 (MCF7 [1]) of 22.9 µM. For the same molecule, the IC50 [2] was over 100 µM and the IC50 (MRC5) was 149 µM.

In the case of `CCOC(=O)c1c(C)[nH]c(=O)c(C#N)c1-c1ccc([N+](=O)[O-])cc1`, the IC50 (A549) is reported as over 100 µM, the IC50 (HepG2) is reported as 21.7 µM and the IC50 (MCF7 [1]) is reported as 82 µM. The IC50 [2] was over 100 µM and the IC50 (MRC5) was 2230 µM.

With `CCOC(=O)c1c(C)[nH]c(=O)c(C#N)c1-c1ccc2c(c1)OCO2` the IC50 (A549) was 27.3 µM, the IC50 (HepG2) was over 100 µM and the IC50 (MCF7 [1]) was 34 µM. The IC50 [2] was over 100 µM and the IC50 (MRC5) was 192 µM.

`CCOC(=O)c1c(C)[nH]c(=O)c(C#N)c1-c1cccc2ccccc12` gave an IC50 (A549) of 24 µM, an IC50 (HepG2) of 32.3 µM and an IC50 (MCF7 [1]) of 31.4 µM. It also gave an IC50 [2] of over 100 µM and an IC50 (MRC5) of 196 µM.

With `CCOC(=O)c1c(C)[nH]c(=O)c(C#N)c1-c1ccc(C#N)cc1` the IC50 (A549) was over 100 µM, the IC50 (HepG2) was 20.2 µM and the IC50 (MCF7 [1]) was 9.32 µM. It also gave an IC50 [2] of over 100 µM and an IC50 (MRC5) of 1220 µM.

`CCOC(=O)c1c(C)[nH]c(=O)c(C#N)c1-c1ccccc1Cl` showed an IC50 (A549) of 25 µM, an IC50 (HepG2) of 34.1 µM and an IC50 (MCF7 [1]) of 25.4 µM. It also gave an IC50 [2] of over 100 µM and an IC50 (MRC5) of 229 µM.

With `CCOC(=O)c1c(C)[nH]c(=O)c(C#N)c1-c1ccc(C)cc1` the IC50 (A549) was 15.8 µM, the IC50 (HepG2) was 11.9 µM and the IC50 (MCF7 [1]) was 8 µM. The IC50 [2] was over 100 µM, the IC50 (MRC5) was 438 µM and the “fold change (FC)” value (MCF7 [3]) was 2. For the same molecule, the “fold change (FC)” value (MCF7 [4]) was 2.

`CCOC(=O)c1c(C)[nH]c(=O)c(C#N)c1-c1cc(OC)c(OC)c(OC)c1` gave an IC50 (A549) of 23.4 µM, an IC50 (HepG2) of 20.9 µM and an IC50 (MCF7 [1]) of 18.1 µM. The IC50 [2] was over 100 µM and the IC50 (MRC5) was 253 µM.
